From ChEMBL document CHEMBL4334522, “Optimization Strategy of Novel Peptide-Based Michael Acceptors for the Treatment of Human African Trypanosomiasis” (J Med Chem, 2019)
Activity calls are given as the source filed them. The rule behind the calls is not given here.

Key:
Procathepsin L [1] = biological target: T1, Procathepsin L (Homo sapiens, UniProt P07711); test: Inhibition of human Cathepsin L assessed as inhibition constant using Cbz-Phe-Arg-AMC as substrate by fluorescence assay
Target sequence in this assay (P07711 whole entry): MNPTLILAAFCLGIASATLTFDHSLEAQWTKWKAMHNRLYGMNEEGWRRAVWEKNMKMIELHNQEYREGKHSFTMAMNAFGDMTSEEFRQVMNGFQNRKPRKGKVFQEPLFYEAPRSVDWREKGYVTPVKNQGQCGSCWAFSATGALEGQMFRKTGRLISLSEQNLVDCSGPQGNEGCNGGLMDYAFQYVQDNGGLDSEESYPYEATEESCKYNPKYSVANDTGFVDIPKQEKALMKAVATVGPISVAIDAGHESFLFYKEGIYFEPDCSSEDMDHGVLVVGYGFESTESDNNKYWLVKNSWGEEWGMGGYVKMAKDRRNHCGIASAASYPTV

[2] = biological target: Rhodesain (Trypanosoma brucei rhodesiense) (UniProt Q95PM0); test: Inhibition of Trypanosoma brucei rhodesiense rhodesain expressed in Pichia pastoris assessed as first-order rate constant measured for 30 mins using Cbz-Phe-Arg-AMC as substrate by fluorescence assay
Rhodesain (Trypanosoma brucei rhodesiense), sequence (Q95PM0 1-450): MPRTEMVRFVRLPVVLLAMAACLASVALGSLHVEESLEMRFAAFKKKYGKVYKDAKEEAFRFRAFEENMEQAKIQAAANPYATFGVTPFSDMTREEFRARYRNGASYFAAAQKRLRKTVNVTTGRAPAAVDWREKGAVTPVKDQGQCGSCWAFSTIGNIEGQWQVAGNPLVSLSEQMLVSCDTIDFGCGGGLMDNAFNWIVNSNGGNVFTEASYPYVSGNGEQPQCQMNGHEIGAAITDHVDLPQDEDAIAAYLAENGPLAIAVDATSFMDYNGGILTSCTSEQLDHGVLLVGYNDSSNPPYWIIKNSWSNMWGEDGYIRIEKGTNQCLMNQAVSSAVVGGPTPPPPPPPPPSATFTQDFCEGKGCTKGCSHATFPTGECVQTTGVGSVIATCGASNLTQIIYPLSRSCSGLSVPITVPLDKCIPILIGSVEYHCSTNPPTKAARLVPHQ
Procedure, shortened: (§1)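 Continuous rhodesain assay using 7 inhibitor concentrations spanning minimal to full inhibition, with 10 µM Cbz-Phe-Arg-AMC. Buffer: 50 mM sodium acetate pH 5.5, 5 mM EDTA, 200 mM NaCl, 0.005% Brij 35; enzyme buffer had 5 mM DTT instead. Read at room temperature for 30 min, ex 380/em 460 nm. kobs came from fitting progress curves to F = A(1−exp(−kobs·t)) + B. Fitting kobs against [I] hyperbolically gave kinac and Kiapp. Kiapp was corrected by (1+[S]/Km) with Km 0.9 µM, and k2nd = kinac/Ki. Each assay was run twice in duplicate.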

Procathepsin L [3] = biological target: T1, Procathepsin L; test: Inhibition of human Cathepsin L assessed as second order rate constant obtained from ratio of Kinact to Ki using Cbz-Phe-Arg-AMC as substrate by fluorescence assay
Target sequence in this assay (P07711 114-333 limits assumed): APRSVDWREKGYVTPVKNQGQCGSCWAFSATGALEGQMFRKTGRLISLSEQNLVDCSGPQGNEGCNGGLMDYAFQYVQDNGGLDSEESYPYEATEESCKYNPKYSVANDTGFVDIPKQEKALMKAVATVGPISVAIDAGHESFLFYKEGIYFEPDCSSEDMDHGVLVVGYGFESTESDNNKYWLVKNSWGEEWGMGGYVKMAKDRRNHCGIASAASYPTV

Procathepsin L [4] = biological target: T1, Procathepsin L; test: Inhibition of human Cathepsin L assessed as first-order rate constant using Cbz-Phe-Arg-AMC as substrate by fluorescence assay
Target sequence in this assay (P07711 114-333 limits assumed): as above

[5] = biological target: Rhodesain (Trypanosoma brucei rhodesiense) (UniProt Q95PM0); test: Inhibition of Trypanosoma brucei rhodesiense rhodesain expressed in Pichia pastoris at 50 uM measured for 30 mins using Cbz-Phe-Arg-AMC as substrate by fluorescence assay relative to control
Procedure, shortened: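 Recombinant rhodesain screened with inhibitor at 50 µM against an equivalent DMSO negative control. AMC release from 10 µM Cbz-Phe-Arg-AMC was followed continuously for 30 min.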

[6] = biological target: Rhodesain (Trypanosoma brucei rhodesiense) (UniProt Q95PM0); test: Inhibition of Trypanosoma brucei rhodesiense rhodesain expressed in Pichia pastoris assessed as second order rate constant obtained from ratio of Kinact to Ki measured for 30 mins using Cbz-Phe-Arg-AMC as substrate by fluorescence assay; procedure, shortened: as §1
Rhodesain = Rhodesain (Trypanosoma brucei rhodesiense, UniProt Q95PM0); test: Inhibition of Trypanosoma brucei rhodesiense rhodesain expressed in Pichia pastoris assessed as inhibition constant measured for 30 mins using Cbz-Phe-Arg-AMC as substrate by fluorescence assay
Rhodesain, sequence (Q95PM0 whole entry): as the sequence (Q95PM0 1-450) above
Procedure, shortened: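 Recombinant rhodesain, continuous fluorimetric assay with Cbz-Phe-Arg-AMC at 10 µM, ex 380/em 460 nm, read 30 min at room temperature. Buffer: 50 mM sodium acetate pH 5.5, 5 mM EDTA, 200 mM NaCl, 0.005% Brij 35; enzyme buffer has 5 mM DTT. Seven inhibitor concentrations. kobs from progress-curve fits, hyperbolic fit gives Kiapp, corrected with Km 0.9 µM to Ki. Two independent assays in duplicate.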

[7] = system: Trypanosoma brucei brucei; test: Antitrypanosomal activity against blood stage form of Trypanosoma brucei brucei 449 incubated for 24 hrs by ATPlite assay; type: functional, organism-based; details: Trypanosoma brucei, 449, 24 h
Procedure, shortened: (§2)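 Bloodstream-form T. b. brucei 449 (Lister 427 descendant) cultured in HMI-9 with 10% FCS, penicillin/streptomycin and 0.2 µg/mL phleomycin at 37°C, 5% CO2. Cells seeded at 2500 cells/mL. Compounds from 5 mM stocks were serially diluted 1:2 to give 16.7 µM to 32.5 nM final. Controls: 0.3% DMSO (negative) and 10% DMSO (positive). Incubated 24 h or 48 h, in two separate triplicates. Viability read by ATPlite luminescence; EC50 taken from dose-response curves.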

[8] = system: Trypanosoma brucei brucei; test: Antitrypanosomal activity against blood stage form of Trypanosoma brucei brucei 449 incubated for 48 hrs by ATPlite assay; type: functional, organism-based; details: Trypanosoma brucei, 449, 48 h; procedure, shortened: as §2
[9] = biological target: Rhodesain (Trypanosoma brucei rhodesiense) (UniProt Q95PM0); test: Irreversible inhibition of Trypanosoma brucei rhodesiense rhodesain expressed in Pichia pastoris at 0.005 to 0.5 nM measured for 30 mins using Cbz-Phe-Arg-AMC as substrate by fluorescence assay; procedure, shortened: as §1

Compound	Ki (Procathepsin L [1])	Kinact [2]	K (Procathepsin L [3])	Kinact (Procathepsin L [4])	inhibition [5]	K [6]	Ki (Rhodesain)	EC50 [7]	EC50 [8]	inhibition [9]
CC(=O)/C=C/[C@H](CCc1ccccc1)NC(=O)[C@H](Cc1ccccc1)NC(=O)N1CCOCC1	175 nM	0.00049 min⁻¹	23 ×10³ /M/min	0.0039 min⁻¹	85 to 100%	157 ×10³ /M/min	3.1 nM			
CC(=O)/C=C/[C@H](CCc1ccccc1)NC(=O)[C@H](Cc1ccccc1)NC(=O)c1cccc(F)c1	47 nM	0.0032 min⁻¹	41 ×10³ /M/min	0.0019 min⁻¹	85 to 100%	149000 ×10³ /M/min	0.023 nM			
CC(=O)/C=C/[C@H](CCc1ccccc1)NC(=O)[C@H](Cc1ccccc1)NC(=O)N1CCN(C)CC1	158 nM	0.00042 min⁻¹	31 ×10³ /M/min	0.0047 min⁻¹	85 to 100%	266 ×10³ /M/min	1.8 nM			
CC(=O)/C=C/[C@H](CCc1ccccc1)NC(=O)[C@H](Cc1ccccc1)NC(=O)c1ccc(C(F)(F)F)cc1	4.1 nM	0.00075 min⁻¹	380 ×10³ /M/min	0.0015 min⁻¹	85 to 100%	175000 ×10³ /M/min	0.0044 nM			
CC(=O)/C=C/[C@H](CCc1ccccc1)NC(=O)[C@H](Cc1ccccc1)NC(=O)c1ccc(F)cc1F	35 nM	7e-05 min⁻¹	52 ×10³ /M/min	0.0015 min⁻¹	85 to 100%	107000 ×10³ /M/min	0.0006 nM	740 nM	670 nM	
CC(=O)/C=C/[C@H](CCc1ccccc1)NC(=O)[C@H](Cc1ccccc1)NC(=O)c1ccc2c(c1)OCCO2	78.2 nM	0.0043 min⁻¹	102 ×10³ /M/min	0.0076 min⁻¹	85 to 100%	7200 ×10³ /M/min	0.74 nM			
CCC(=O)/C=C/[C@H](CCc1ccccc1)NC(=O)[C@H](Cc1ccccc1)NC(=O)OCc1ccccc1	108 nM	0.00082 min⁻¹	67 ×10³ /M/min	0.0071 min⁻¹	85 to 100%	1800 ×10³ /M/min	0.5 nM			
CC(=O)/C=C/[C@H](CCc1ccccc1)NC(=O)[C@H](Cc1ccccc1)NC(=O)c1c(F)cccc1F	230 nM	0.0012 min⁻¹	8.9 ×10³ /M/min	0.002 min⁻¹	85 to 100%	151000 ×10³ /M/min	0.0076 nM			
CC(=O)/C=C/[C@H](CCc1ccccc1)NC(=O)[C@H](Cc1ccccc1)NC(=O)Cc1ccc2c(c1)OCO2	90.3 nM	0.00085 min⁻¹	59 ×10³ /M/min	0.0053 min⁻¹	85 to 100%	435 ×10³ /M/min	2.1 nM			
CC(=O)/C=C/[C@H](CCc1ccccc1)NC(=O)[C@H](Cc1ccccc1)NC(=O)c1cc(F)cc(F)c1	14.8 nM	0.0016 min⁻¹	156 ×10³ /M/min	0.0022 min⁻¹	85 to 100%	113000 ×10³ /M/min	0.015 nM	4000 nM	3400 nM	
CC(=O)/C=C/[C@H](CCc1ccccc1)NC(=O)[C@H](Cc1ccccc1)NC(=O)c1ccc(F)cc1	1.5 nM	0.0009 min⁻¹	1230 ×10³ /M/min	0.0018 min⁻¹	85 to 100%	881000 ×10³ /M/min	0.0011 nM	5100 nM	3600 nM	Active
CC(=O)/C=C/[C@H](CCc1ccccc1)NC(=O)[C@H](Cc1ccccc1)NC(=O)c1ccc(Cl)cc1	0.6 nM	0.0008 min⁻¹	3030 ×10³ /M/min	0.0018 min⁻¹	85 to 100%	29300 ×10³ /M/min	0.029 nM	4800 nM	3200 nM	
CC(=O)/C=C/[C@H](CCc1ccccc1)NC(=O)[C@H](Cc1ccccc1)NC(=O)c1ccc2c(c1)OCO2	10.2 nM	0.0005 min⁻¹	157 ×10³ /M/min	0.0016 min⁻¹	85 to 100%	15300 ×10³ /M/min	0.034 nM	5000 nM	3700 nM	
CC(=O)/C=C/[C@H](CCc1ccccc1)NC(=O)[C@H](Cc1ccccc1)NC(=O)c1ccccc1F	5.3 nM	0.0006 min⁻¹	313 ×10³ /M/min	0.0011 min⁻¹	85 to 100%	230000 ×10³ /M/min	0.003 nM			
CC(=O)/C=C/[C@H](CCc1ccccc1)NC(=O)[C@H](CCc1ccccc1)NC(=O)OCc1ccccc1	453 nM	0.00072 min⁻¹	12 ×10³ /M/min	0.0056 min⁻¹	85 to 100%	137 ×10³ /M/min	5.54 nM	550 nM	440 nM	
